Test results: article PMC6218015 (ACS Chemical Biology, 2017)

Columns and labels:
untagged ATAD2 BD = target: T1, untagged ATAD2 BD (Homo sapiens, UniProt Q6PL18); test: Size exclusion chromatography; type: binding; conditions: molar ratio 1:1
T1 sequence (Q6PL18 981-1108): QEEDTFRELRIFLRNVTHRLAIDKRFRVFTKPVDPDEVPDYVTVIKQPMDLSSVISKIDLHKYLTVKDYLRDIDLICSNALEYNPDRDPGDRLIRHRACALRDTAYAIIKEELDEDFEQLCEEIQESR

[1] = test system: HMEC nontransformed mammary epithelial cells; test: Growth inhibition of nontransformed cells; type: cell-based; conditions: HMEC vs MCF7 and MDA-MB-231
[2] = target: T2, FLAG tagged ATAD2 (342 - 1390) (Homo sapiens, UniProt Q6PL18); test: AlphaScreen, ATAD2 construct including the ATPase domain; type: binding; conditions: larger ATAD2 construct including the ATPase domain
T2 sequence (Q6PL18 342-1390): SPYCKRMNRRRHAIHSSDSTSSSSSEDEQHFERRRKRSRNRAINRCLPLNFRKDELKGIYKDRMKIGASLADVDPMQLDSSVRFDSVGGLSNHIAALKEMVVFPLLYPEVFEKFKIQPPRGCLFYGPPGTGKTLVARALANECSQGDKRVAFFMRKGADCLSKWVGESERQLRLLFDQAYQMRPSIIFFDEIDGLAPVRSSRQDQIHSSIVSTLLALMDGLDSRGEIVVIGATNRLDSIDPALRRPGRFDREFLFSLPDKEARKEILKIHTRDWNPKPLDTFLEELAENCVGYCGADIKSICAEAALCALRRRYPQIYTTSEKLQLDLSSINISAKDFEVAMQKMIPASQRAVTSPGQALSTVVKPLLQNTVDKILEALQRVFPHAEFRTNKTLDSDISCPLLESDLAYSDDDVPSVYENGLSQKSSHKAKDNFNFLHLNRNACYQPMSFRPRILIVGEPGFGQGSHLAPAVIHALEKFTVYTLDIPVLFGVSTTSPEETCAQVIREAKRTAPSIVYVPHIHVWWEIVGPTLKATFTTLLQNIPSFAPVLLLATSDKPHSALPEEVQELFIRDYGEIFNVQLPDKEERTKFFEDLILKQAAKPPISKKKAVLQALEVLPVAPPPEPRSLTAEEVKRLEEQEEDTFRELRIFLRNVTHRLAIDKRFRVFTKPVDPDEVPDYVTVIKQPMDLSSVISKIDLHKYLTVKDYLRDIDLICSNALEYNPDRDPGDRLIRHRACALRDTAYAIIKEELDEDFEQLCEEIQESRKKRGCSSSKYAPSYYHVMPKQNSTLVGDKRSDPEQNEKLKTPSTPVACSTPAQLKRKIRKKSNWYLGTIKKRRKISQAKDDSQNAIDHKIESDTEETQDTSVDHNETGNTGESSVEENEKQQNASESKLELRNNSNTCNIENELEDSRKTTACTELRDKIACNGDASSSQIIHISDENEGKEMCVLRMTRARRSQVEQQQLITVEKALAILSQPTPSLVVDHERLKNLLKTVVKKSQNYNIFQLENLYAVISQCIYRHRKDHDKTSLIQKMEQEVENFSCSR
Summary of the method: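 Binding competition between ATAD2 and an acetylated histone H4 peptide, read by AlphaScreen over increasing test compound concentrations. Signals were normalized, plotted against dose and fitted to a four-parameter logistic equation to give potency.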

panel of 354 kinases = test: Kinase panel overall; type: biochemical, human
tag-free ATAD2 = target: T3, tag-free ATAD2 (Homo sapiens, UniProt Q6PL18); test: Native mass spectrometry; type: binding; conditions: 10 μM ATAD2 BD, 5 μM compound
T3 sequence (Q6PL18 981-1108): T1 sequence (Q6PL18 981-1108)

[3] = test system: other members of the BD family; test: TSA bromodomain selectivity panel; type: binding; conditions: 10 μM
Summary of the method: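 Thermal shift assay across the bromodomain family. Melting curves of each bromodomain were acquired with 10 μM test compound or with vehicle. Compound effects were taken from the melting-curve comparison and mapped onto the bromodomain phylogenetic tree.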

His-ATAD2 BD = target: T4, His-ATAD2 BD (Homo sapiens, UniProt Q6PL18); test: AlphaScreen binding competition assay, tetra-acetylated H4 peptide
T4 sequence (Q6PL18 981-1108): T1 sequence (Q6PL18 981-1108)
Summary of the method: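 Competition for binding of acetylated histone H4 N-terminal peptides to the ATAD2 bromodomain, titrated with increasing test compound. TR-FRET read-out for mono- and tetra-acetylated peptides; AlphaScreen read-out for the tetra-acetylated peptide. Normalized signals plotted against compound dose and fitted to a four-parameter logistic equation to obtain IC50.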

ATAD2 = target: T5, ATAD2 (Homo sapiens, UniProt Q6PL18); test: BROMOscan; type: binding
T5 sequence (Q6PL18 981-1108 limits assumed): T1 sequence (Q6PL18 981-1108)

[4] = target: T6, GFP-tagged full-length wild type ATAD2 in MCF7 cells (Homo sapiens, UniProt Q6PL18); test: Fluorescence recovery after photobleaching; type: cell-based
T6 sequence (Q6PL18 1-1390): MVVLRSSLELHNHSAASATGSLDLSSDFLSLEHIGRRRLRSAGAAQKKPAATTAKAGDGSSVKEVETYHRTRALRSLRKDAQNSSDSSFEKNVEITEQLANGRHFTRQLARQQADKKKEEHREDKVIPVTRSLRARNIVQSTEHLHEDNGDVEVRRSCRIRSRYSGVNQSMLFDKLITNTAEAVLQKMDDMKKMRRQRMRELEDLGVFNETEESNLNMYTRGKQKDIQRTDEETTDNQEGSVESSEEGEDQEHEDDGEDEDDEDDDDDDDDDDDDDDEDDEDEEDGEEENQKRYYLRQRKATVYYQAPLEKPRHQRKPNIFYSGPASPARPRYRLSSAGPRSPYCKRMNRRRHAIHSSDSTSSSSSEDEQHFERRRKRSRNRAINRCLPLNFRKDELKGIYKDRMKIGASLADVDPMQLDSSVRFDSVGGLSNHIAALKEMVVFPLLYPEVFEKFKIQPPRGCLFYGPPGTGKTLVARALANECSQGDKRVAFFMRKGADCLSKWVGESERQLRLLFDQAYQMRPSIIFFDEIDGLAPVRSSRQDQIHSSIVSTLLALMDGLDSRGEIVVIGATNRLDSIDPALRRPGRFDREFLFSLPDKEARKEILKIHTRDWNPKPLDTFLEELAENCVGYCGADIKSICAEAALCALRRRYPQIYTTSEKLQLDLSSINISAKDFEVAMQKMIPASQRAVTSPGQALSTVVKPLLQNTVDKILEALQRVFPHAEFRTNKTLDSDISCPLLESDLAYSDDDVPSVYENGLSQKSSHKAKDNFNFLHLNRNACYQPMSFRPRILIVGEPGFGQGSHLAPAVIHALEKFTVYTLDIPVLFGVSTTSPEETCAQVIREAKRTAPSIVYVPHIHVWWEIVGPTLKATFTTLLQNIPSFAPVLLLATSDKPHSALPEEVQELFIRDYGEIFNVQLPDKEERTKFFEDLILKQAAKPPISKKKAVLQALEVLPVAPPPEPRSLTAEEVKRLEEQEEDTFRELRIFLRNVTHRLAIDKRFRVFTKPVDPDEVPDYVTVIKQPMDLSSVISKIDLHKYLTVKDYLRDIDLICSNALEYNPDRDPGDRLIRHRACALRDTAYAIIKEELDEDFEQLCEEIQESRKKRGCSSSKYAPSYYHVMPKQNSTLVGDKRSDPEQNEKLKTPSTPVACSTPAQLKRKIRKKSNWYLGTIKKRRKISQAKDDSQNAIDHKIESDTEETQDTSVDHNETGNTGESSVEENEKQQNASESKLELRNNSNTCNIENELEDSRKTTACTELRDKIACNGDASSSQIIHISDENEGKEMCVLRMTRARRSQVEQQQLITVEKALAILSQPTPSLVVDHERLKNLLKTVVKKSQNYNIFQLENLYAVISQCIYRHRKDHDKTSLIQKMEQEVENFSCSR
Summary of the method: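 MCF7 cells transfected with GFP-tagged full-length wild-type ATAD2; BD-mutant and ATPase-mutant constructs run as comparators. Cells treated with 1 μM test compound for 1 h, then a defined area photobleached. Half fluorescence recovery time measured in the bleached area from at least 15 cells per group, reported as mean with standard error of the mean.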

[5] = test system: ATAD2 target genes in MCF7 cells; test: Gene expression study with quantitative PCR; type: cell-based; conditions: MCF7, 24 h, up to 6.67 µM
GST-ATAD2 BD = target: T7, GST-ATAD2 BD (Homo sapiens, UniProt Q6PL18); test: Microscale thermophoresis; type: binding; conditions: MST
T7 sequence (Q6PL18 981-1108): T1 sequence (Q6PL18 981-1108)
Summary of the method: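 Fluorescence-labeled GST-ATAD2 incubated with vehicle or increasing test compound concentrations. Thermophoresis traces recorded in real time. Averaged steady-state MST signals plotted against dose and fitted to a 1:1 binding model to derive KD.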

Permeability = type: in vitro ADME; conditions: Caco-2 assay

## COc1cc(Cl)c(C(=O)N[C@@H](CN[C@H]2CC[C@@H](N)CC2)Cc2ccc(C#N)cc2)cc1-c1ccc(CN[C@H](C)c2ccc(C)cc2)o1 [BAY-850]
Untagged ATAD2 BD
  ATAD2 dimerisation in SEC elution profile: compound-induced shift from the ATAD2-monomer to ATAD2-dimer form
[1]
  growth inhibition of nontransformed vs cancer cells: similarly active on the nontransformed and cancer cells
[2]
  inhibition of tetra-acetylated H4 peptide binding: inhibited tetra-acetylated H4 peptide binding
Panel of 354 kinases
  inhibitory activity in kinase panel: no inhibitory activity
tag-free ATAD2
  binding to ATAD2 by native MS: one BAY-850 molecule binds to an ATAD2 dimer
[3]
  effect on thermal stability of other BD family members: not observed for other members of the BD family
His-ATAD2 BD
  IC50: 157 nM
ATAD2
  Kd: 115 nM
[4]; FRAP, MCF7
  concentration of maximal on-target cellular activity: 1 µM
[4]; MCF7 cells, 1 μM for 1 h, mean ± SEM
  Recovery t1/2: 6.3 ± 1.2 s
[5]
  expression of ATAD2 target genes: did not affect the expression
GST-ATAD2 BD
  Kd: 85 nM
Permeability
  permeability: moderate permeability
